In ChEMBL document CHEMBL1122153, “Novel dimeric derivatives of leucomycins and tylosin, sixteen-membered macrolides” (1982) one finds MIC and IC50 data, which are given here for ten compounds.

Converted amounts (≈) assume the structure as drawn. Bounds are passed on as bounds.

Format in all cases: functional
The subject of one test is Micrococcus luteus. Kind of test: Minimum inhibitory concentration (MIC) required to inhibit the growth of Sarcina lutea PCI 1001 by using nutrient agar as growth medium.
Another test has as its system Bacillus subtilis. Nature of the test: Minimum inhibitory concentration (MIC) required to inhibit the growth of Bacillus subtilis PCI 219 by using nutrient agar as growth medium.
In test [1] the test system is Escherichia coli. Nature of the test: Minimum inhibitory concentration (MIC) required to inhibit the growth of Escherichia coli NIHJ using nutrient agar as growth medium.
Another test deals with Staphylococcus aureus. Kind of test: Minimum inhibitory concentration (MIC) required to inhibit the growth of Staphylococcus aureus FDA 209P by using nutrient agar as growth medium.
The test system of another test is Klebsiella pneumoniae. Nature of the test: Minimum inhibitory concentration (MIC) required to inhibit the growth of Klebsiella pneumoniae PCI 602 using nutrient agar as growth medium.
Test [2] concerns Escherichia coli. Kind of test: Inhibition of 10,11,12,13-[3H]tetrahydroleucomycin A3 binding to Escherichia coli Ribosome. As to conditions: read-out: ID50. The gist of the method:
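Competition binding of [3H]tetrahydroleucomycin A3 to E. coli ribosomes. ID50 is the concentration of test agent giving 50% inhibition of radioligand binding.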

For `CO[C@@H]1[C@@H](OC2OC(C)C(OC3CC(C)(O)C(OC(=O)CC(C)C)C(C)O3)C(N(C)C)C2O)[C@@H](CCN)C[C@@H](C)[C@@H](O)/C=C/C=C/C[C@@H](C)OC(=O)C[C@H]1OC(C)=O` (some centres undefined), the minimum inhibitory concentration (MIC) is greater than 100 µg/mL in the test on Micrococcus luteus; 50 µg/mL (≈ 60.3 µM) in the test on Bacillus subtilis; greater than 100 µg/mL in the test with Escherichia coli [1]; greater than 100 µg/mL against Staphylococcus aureus; greater than 100 µg/mL with Klebsiella pneumoniae.
Turning to `CCCC(=O)OC1C(C)OC(OC2C(C)OC(O[C@H]3[C@@H](CC=O)C[C@@H](C)[C@@H](O)/C=C/C=C/C[C@@H](C)OC(=O)C[C@@H](O)[C@@H]3OC)C(O)C2N(C)C)CC1(C)O` (some centres undefined), the MIC is less than 0.1 µg/mL against Micrococcus luteus; 0.2 µg/mL (≈ 0.259 µM) against Bacillus subtilis; 25 µg/mL (≈ 32.4 µM) against Escherichia coli [1]; less than 0.1 µg/mL in the test on Staphylococcus aureus; 25 µg/mL (≈ 32.4 µM) with Klebsiella pneumoniae. The IC50 with Escherichia coli [2] was 0.0012 µg/mL (≈ 0.00155 µM).
Take `CC[C@@H]1OC(=O)C[C@H](O)[C@@H](C)[C@H](OC2OC(C)C(O)C(N(C)C)C2O)[C@H](CCNCC[C@H]2C[C@@H](C)C(=O)/C=C/C(C)=C/C(COC3OC(C)C(O)C(OC)C3OC)[C@@H](CC)OC(=O)C[C@@H](O)[C@H](C)[C@H]2OC2OC(C)C(O)C(N(C)C)C2O)C[C@H](C)C(=O)/C=C/C(C)=C/C1COC1OC(C)C(O)C(OC)C1OC` (some centres undefined): the minimum inhibitory concentration (MIC) was determined as 0.78 µg/mL (≈ 0.51 µM) in the test with Micrococcus luteus; 25 µg/mL (≈ 16.4 µM) in the test on Bacillus subtilis; 50 µg/mL (≈ 32.7 µM) in the test on Escherichia coli [1]; 3.12 µg/mL (≈ 2.04 µM) in the test with Staphylococcus aureus; 100 µg/mL (≈ 65.4 µM) in the test with Klebsiella pneumoniae.
In the case of `CC[C@H]1OC(=O)C[C@@H](O)[C@H](C)[C@@H](O[C@@H]2O[C@H](C)[C@@H](O[C@H]3C[C@@](C)(O)[C@@H](O)[C@H](C)O3)[C@H](N(C)C)[C@H]2O)[C@@H](CC=O)C[C@@H](C)C(=O)/C=C/C(C)=C/[C@@H]1CO[C@@H]1O[C@H](C)[C@@H](O)[C@@H](OC)[C@H]1OC` [TYLOSIN], the minimum inhibitory concentration (MIC) was less than 0.1 µg/mL against Micrococcus luteus; 0.78 µg/mL (≈ 0.851 µM) in the test with Bacillus subtilis; 50 µg/mL (≈ 54.6 µM) in the test on Escherichia coli [1]; 0.78 µg/mL (≈ 0.851 µM) with Staphylococcus aureus; 100 µg/mL (≈ 109 µM) against Klebsiella pneumoniae. The IC50 with Escherichia coli [2] turned out to be 0.0004 µg/mL (≈ 0.000437 µM).
As for `CO[C@@H]1[C@@H](OC2OC(C)C(OC3CC(C)(O)C(OC(=O)CC(C)C)C(C)O3)C(N(C)C)C2O)[C@@H](CC=O)C[C@@H](C)[C@@H](O)/C=C/C=C/C[C@@H](C)OC(=O)C[C@H]1OC(C)=O` (some centres undefined), the minimum inhibitory concentration (MIC) against Micrococcus luteus was less than 0.1 µg/mL; in the test with Bacillus subtilis it was 0.4 µg/mL (≈ 0.483 µM); with Escherichia coli [1] it was 50 µg/mL (≈ 60.4 µM); in the test with Staphylococcus aureus, 0.4 µg/mL (≈ 0.483 µM); in the test on Klebsiella pneumoniae it was 50 µg/mL (≈ 60.4 µM).
As to `CCCC(=O)OC1C(C)OC(OC2C(C)OC(O[C@@H]3[C@H](CCNCC[C@H]4C[C@@H](C)[C@@H](O)/C=C/C=C/C[C@@H](C)OC(=O)C[C@@H](O)[C@H](OC)[C@H]4OC4OC(C)C(OC5CC(C)(O)C(OC(=O)CCC)C(C)O5)C(N(C)C)C4O)C[C@H](C)[C@H](O)/C=C/C=C/C[C@H](C)OC(=O)C[C@H](O)[C@H]3OC)C(O)C2N(C)C)CC1(C)O` (some centres undefined), the minimal inhibitory concentration (MIC) against Micrococcus luteus was 12.5 µg/mL (≈ 8.18 µM); against Bacillus subtilis it was 12.5 µg/mL (≈ 8.18 µM); with Escherichia coli [1] it was greater than 100 µg/mL; in the test with Staphylococcus aureus, 50 µg/mL (≈ 32.7 µM); against Klebsiella pneumoniae, greater than 100 µg/mL. Besides, in the test with Escherichia coli [2], the IC50 was 0.02 µg/mL (≈ 0.0131 µM).
As to `CC[C@H]1C[C@@H](C)[C@@H](O)/C=C/C=C/C[C@@H](C)OC(=O)C[C@@H](OC(C)=O)[C@H](OC)[C@H]1OC1OC(C)C(OC2CC(C)(O)C(OC(=O)CC(C)C)C(C)O2)C(N(C)C)C1O` (some centres undefined), the MIC against Micrococcus luteus was 1.56 µg/mL (≈ 1.92 µM); in the test on Bacillus subtilis, 6.25 µg/mL (≈ 7.68 µM); in the test on Escherichia coli [1], greater than 100 µg/mL; with Staphylococcus aureus, 6.25 µg/mL (≈ 7.68 µM); with Klebsiella pneumoniae, greater than 100 µg/mL.
On to `CO[C@@H]1[C@@H](OC2OC(C)C(OC3CC(C)(O)C(OC(=O)CC(C)C)C(C)O3)C(N(C)C)C2O)[C@@H](CCNCC[C@@H]2C[C@H](C)[C@H](O)/C=C/C=C/C[C@H](C)OC(=O)C[C@H](OC(C)=O)[C@@H](OC)[C@@H]2OC2OC(C)C(OC3CC(C)(O)C(OC(=O)CC(C)C)C(C)O3)C(N(C)C)C2O)C[C@@H](C)[C@@H](O)/C=C/C=C/C[C@@H](C)OC(=O)C[C@H]1OC(C)=O` (some centres undefined), for which the MIC against Micrococcus luteus was 25 µg/mL (≈ 15.2 µM); against Bacillus subtilis, 6.25 µg/mL (≈ 3.81 µM); with Escherichia coli [1], greater than 100 µg/mL; against Staphylococcus aureus, 100 µg/mL (≈ 60.9 µM); against Klebsiella pneumoniae it was greater than 100 µg/mL. Moreover, the IC50 in the test with Escherichia coli [2] stood at 0.1 µg/mL (≈ 0.0609 µM).
For the compound `CC[C@H]1OC(=O)C[C@@H](O)[C@H](C)[C@@H](OC2OC(C)C(OC3CC(C)(O)C(O)C(C)O3)C(N(C)C)C2O)[C@@H](CCN)C[C@@H](C)C(=O)/C=C/C(C)=C/C1COC1OC(C)C(O)C(OC)C1OC` (some centres undefined), the minimum inhibitory concentration (MIC) with Micrococcus luteus was 6.25 µg/mL (≈ 6.81 µM); against Bacillus subtilis it was 25 µg/mL (≈ 27.3 µM); with Escherichia coli [1] it was greater than 100 µg/mL; against Staphylococcus aureus it was 50 µg/mL (≈ 54.5 µM); against Klebsiella pneumoniae, greater than 100 µg/mL.
In the case of `CCCC(=O)OC1C(C)OC(OC2C(C)OC(O[C@H]3[C@@H](CCN)C[C@@H](C)[C@@H](O)/C=C/C=C/C[C@@H](C)OC(=O)C[C@@H](O)[C@@H]3OC)C(O)C2N(C)C)CC1(C)O` (some centres undefined), the minimal inhibitory concentration (MIC) in the test on Micrococcus luteus is 25 µg/mL (≈ 32.3 µM); in the test on Bacillus subtilis, greater than 100 µg/mL; against Escherichia coli [1] it was greater than 100 µg/mL; against Staphylococcus aureus it was greater than 100 µg/mL; with Klebsiella pneumoniae, greater than 100 µg/mL.
